Here are results for 3 compounds from ChEMBL document CHEMBL1141112, “Synthesis and antiinflammatory activity of coumarin derivatives” (J Med Chem, 2005).

The Inhibition is how much of the control response was suppressed. The low end stands for a response near the control, the high end for a response far below the control. A word on the IC50: it is the concentration needed to halve the response being measured.

Test [1] relates to Rattus norvegicus. The experiment in a line: Percent inhibition of carrageenan 2% (0.1 mL intradermal) induced paw edema at the i.p. dose of 0.01 m mol/kg in fisher 344 rats; n=5. In kind it is functional. The procedure, abridged:
(§1)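 Right hind paw edema in Fischer 344 rats (150–200 g) induced by intradermal 0.1 mL 2% carrageenin in water. Rats killed 3.5 h after carrageenin; injected minus uninjected paw weight compared with water-treated controls and expressed as percent inhibition. Mean of two experiments, five animals per group; Student's t-test.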

The nature of test [2]: Percent heme protein dependent lipid peroxidation (1 mM) upon incubation for 10 min at 37 degree C. in pH 7.4 with arachidonic acid and H2O2; no action. The test is classed as functional. The procedure, abridged: (§2)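 Heme 50 μM, arachidonic acid 0.4 mM, test compound and H2O2 0.5 mM incubated together for 10 min at 37 °C in KH2PO4–KOH buffer (50 mM, pH 7.4). Tested at 0.1 and 1 mM. At least triplicate; absorbance SD under 10% of mean.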

A short description of test [3]: Superoxide radical scavenging activity at 1 mM upon incubation for 2 min at RT in pH 7.4 with PMS, NADH and NBT by nitroblue tetrazolium method.
Test [4] is described as follows: Percent heme protein dependent lipid peroxidation (0.1 mM) upon incubation for 10 min at 37 degree C. in pH 7.4 with arachidonic acid and H2O2; no action. In kind it is functional. An outline of the steps:
as §2

Test [5] has as its target T1, Seed linoleate 13S-lipoxygenase-1 (Glycine max, UniProt P08170).
T1 sequence (P08170 whole entry): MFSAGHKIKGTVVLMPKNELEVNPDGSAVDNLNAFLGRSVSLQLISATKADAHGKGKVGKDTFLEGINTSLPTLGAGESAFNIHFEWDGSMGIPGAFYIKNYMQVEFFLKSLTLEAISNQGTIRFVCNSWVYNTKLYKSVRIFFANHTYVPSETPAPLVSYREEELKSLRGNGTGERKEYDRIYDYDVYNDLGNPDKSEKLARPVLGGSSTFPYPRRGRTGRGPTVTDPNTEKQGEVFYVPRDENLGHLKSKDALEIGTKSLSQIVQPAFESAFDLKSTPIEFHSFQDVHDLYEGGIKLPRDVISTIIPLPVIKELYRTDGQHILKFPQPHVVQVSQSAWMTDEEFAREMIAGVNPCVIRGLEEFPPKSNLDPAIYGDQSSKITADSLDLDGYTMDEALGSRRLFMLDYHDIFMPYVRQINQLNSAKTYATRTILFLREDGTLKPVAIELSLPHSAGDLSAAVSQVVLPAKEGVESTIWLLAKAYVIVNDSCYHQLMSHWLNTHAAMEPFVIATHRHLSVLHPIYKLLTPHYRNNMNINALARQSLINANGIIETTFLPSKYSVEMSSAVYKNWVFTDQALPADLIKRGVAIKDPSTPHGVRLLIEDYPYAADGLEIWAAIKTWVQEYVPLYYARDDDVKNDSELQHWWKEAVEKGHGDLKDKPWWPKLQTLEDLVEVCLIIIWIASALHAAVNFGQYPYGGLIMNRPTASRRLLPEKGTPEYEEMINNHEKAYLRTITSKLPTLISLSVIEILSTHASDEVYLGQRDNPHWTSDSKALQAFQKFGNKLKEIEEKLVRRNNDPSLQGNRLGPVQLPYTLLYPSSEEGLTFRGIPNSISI
The experiment in a line: Inhibitory concentration against soybean lipoxygenase upon incubation with sodium linoleate (0.1 mM) at RT; no action.

Test [6] relates to Rattus norvegicus. Description: Duration of paralysis in rats (injected i.p. with 10 mg/1 mL/g of zoxazolamine) at i.p. dose of 0.001 m mol/kg after 24 days. The test is classed as functional. The procedure, abridged: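 Fischer 344 rats, groups of five, given Freund's Adjuvant intradermally at tail base; compound ip 0.001 mmol/kg from day zero every other day for 24 days. On day 24, ≥12 h after last dose, zoxazolamine ip 10 mg/1 mL/g as aqueous Tween 80 suspension; paralysis duration timed. Run in duplicate.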

Test [7] has as its system Rattus norvegicus. The experiment in a line: Onset of arthritis measured as arthritic score at i.p. dose of 0.001 m mol/kg in rats injected intradermally with Freund's adjuvant after 16 days. The test is classed as functional. The procedure, abridged:
(§3)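 Fischer 344 rats, five per group, given Freund's adjuvant (0.6 mg desiccated Mycobacterium butyricum in 0.1 mL liquid paraffin) intradermally at tail base. Compound given ip at 0.001 mmol/kg from day 0, every other day for 24 days; absolute controls got vehicle only. Score: one point per inflamed wrist/ankle plus one per involved phalangeal joint, max five per limb, every 2 days from day 14. Run in duplicate.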

For test [8], the system named is Rattus norvegicus. Description: Onset of arthritis measured as arthritic score at i.p. dose of 0.001 m mol/kg in rats injected intradermally with Freund's adjuvant after 0 days. In kind it is functional. An outline of the steps:
as §3

Test [9] concerns Rattus norvegicus. Description: Onset of arthritis measured as arthritic score at i.p. dose of 0.001 m mol/kg in rats injected intradermally with Freund's adjuvant after 24 days. In kind it is functional. An outline of the steps: as §3
Test [10] relates to Rattus norvegicus. Description: Percent inhibition of carrageenan 2% (0.1 mL intradermal) induced paw edema at the i.p. dose of 0.01 m mol/kg in fisher 344 rats; n=5; no action. In kind it is functional, organism-based. The procedure, abridged:
as §1

Test [11] relates to Rattus norvegicus. Description: Onset of arthritis measured as arthritic score at i.p. dose of 0.001 m mol/kg in rats injected intradermally with Freund's adjuvant after 20 days. In kind it is functional. An outline of the steps:
as §3

Test [12] can be described thus: Percent heme protein dependent lipid peroxidation at (1 mM) upon incubation for 10 min at 37 degree C. in pH 7.4 with arachidonic acid and H2O2. The test is classed as functional. The procedure, abridged:
as §2

In test [13] the test system is Rattus norvegicus. Description: Onset of arthritis measured as arthritic score at i.p. dose of 0.001 m mol/kg in rats injected intradermally with Freund's adjuvant after 4 days. The test is classed as functional. The procedure, abridged:
as §3

The test system of test [14] is Rattus norvegicus. Description: Onset of arthritis measured as arthritic score at i.p. dose of 0.001 m mol/kg in rats injected intradermally with Freund's adjuvant after 8 days. In kind it is functional. An outline of the steps:
as §3

Test [15] concerns Rattus norvegicus. The experiment in a line: Onset of arthritis measured as arthritic score at i.p. dose of 0.001 m mol/kg in rats injected intradermally with Freund's adjuvant after 2 days. The test is classed as functional. The procedure, abridged:
as §3

The subject of test [16] is Rattus norvegicus. Description: Percent change in body weight of (FA) adjuvant induced rats at i.p. dose of 0.001 m mol/kg after 24 days. The test is classed as functional.
The subject of test [17] is Rattus norvegicus. The experiment in a line: Onset of arthritis measured as arthritic score at i.p. dose of 0.001 m mol/kg in rats injected intradermally with Freund's adjuvant after 6 days. The test is classed as functional. The procedure, abridged: as §3
For test [18], the system named is Rattus norvegicus. The experiment in a line: Onset of arthritis measured as arthritic score at i.p. dose of 0.001 m mol/kg in rats injected intradermally with Freund's adjuvant after 10 days. In kind it is functional. The procedure, abridged: as §3
Test [19] addresses T1, Seed linoleate 13S-lipoxygenase-1. The experiment in a line: Inhibitory concentration against soybean lipoxygenase upon incubation with sodium linoleate (0.1 mM) at RT. The procedure, abridged: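 Soybean lipoxygenase (0.2 mL enzyme solution, 1/3 ×10^4 w/v in saline) incubated at room temperature with test compounds in ethanol and sodium linoleate 0.1 mM as substrate. Conversion to 13-hydroperoxylinoleic acid followed at 234 nm and compared with NDGA as standard inhibitor. Run at least in triplicate; SD of absorbance under 10% of mean.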

Test [20] concerns Rattus norvegicus. The experiment in a line: Onset of arthritis measured as arthritic score at i.p. dose of 0.001 m mol/kg in rats injected intradermally with Freund's adjuvant after 14 days. In kind it is functional. An outline of the steps:
as §3

Test [21] deals with Rattus norvegicus. The experiment in a line: Onset of arthritis measured as arthritic score at i.p. dose of 0.001 m mol/kg in rats injected intradermally with Freund's adjuvant after 18 days. The test is classed as functional. An outline of the steps:
as §3

The test system of test [22] is Rattus norvegicus. Description: Onset of arthritis measured as arthritic score at i.p. dose of 0.001 m mol/kg in rats injected intradermally with Freund's adjuvant after 22 days. The test is classed as functional. An outline of the steps:
as §3

The nature of test [23]: Percent heme protein dependent lipid peroxidation at (0.1 mM) upon incubation for 10 min at 37 degree C. in pH 7.4 with arachidonic acid and H2O2. The test is classed as functional. An outline of the steps: as §2
Test [24] deals with Rattus norvegicus. The experiment in a line: Onset of arthritis measured as arthritic score at i.p. dose of 0.001 m mol/kg in rats injected intradermally with Freund's adjuvant after 12 days. In kind it is functional. An outline of the steps: as §3
Test [25] has as its system Rattus norvegicus. Description: Onset of arthritis measured as arthritic score at p.o. dose of 80 mg/kg in rats injected intradermally with Freund's adjuvant after 24 days. The test is classed as functional. The following applies: route oral.

For `CC(=O)CC(c1ccccc1)c1c(O)c2ccccc2oc1=O` (stereo unspecified) [WARFARIN], the Inhibition in the test with Rattus norvegicus [1] is reported as 41%. The Lipid peroxidation result in test [2] and in test [4] was “No action” each time. In test [3], this compound registered a Scavenging Activity of 25%. In addition, the IC50 result in [5] is on record as “No Action”.

On to `O=c1ccc2ccc(O)cc2o1` [UMBELLIFERONE], for which the Paralysis with Rattus norvegicus [6] is listed as 232.5 min. In addition, the Arthritic score was found to be 1.2 in the test with Rattus norvegicus [7]; 0 in the test with Rattus norvegicus [8]; 4 in the test on Rattus norvegicus [9]; 2.6 in the test with Rattus norvegicus [11]; 0 with Rattus norvegicus [13]; 0 in the test on Rattus norvegicus [14]. In addition, the Arthritic score in the test with Rattus norvegicus [15] amounted to 0; in the test on Rattus norvegicus [17], 0; in the test with Rattus norvegicus [18] it was 0; with Rattus norvegicus [20], 1.2; with Rattus norvegicus [21], 1.8; in the test with Rattus norvegicus [22], 5.2. The Arthritic score in the test on Rattus norvegicus [24] is given as 0. Besides, the inhibition result with Rattus norvegicus [10] was “No Action”. The Lipid peroxidation in test [12] was determined as 26.1%; in test [23] it was 14.6%. Also, the “Change of body weight” value in the test on Rattus norvegicus [16] turned out to be 18.6%. For the same compound, in test [19], the midpoint of inhibition, the IC50, lay at 43 µM. In test [3], this compound returned a Scavenging Activity of 80.6%.

Regarding `CCCCC1C(=O)N(c2ccccc2)N(c2ccccc2)C1=O` [PHENYLBUTAZONE], the Arthritic score in the test on Rattus norvegicus [25] is recorded as 9.
